In the library only some 12% were active in any assay of this set; here they are far more common.
Dynein cargo inh – dynein cargo transport inhibition; 3617.4 mouse cells, GR-EGFP nuclear translocation imaging; test concentration mostly 20 µM; stimulated with dexamethasone, 1 µM; stronger effect = lower value; z-score, hits read low; 220,000 tested, 0.47% active;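 active means plate z-score of nuclear minus cytoplasmic receptor signal below a set negative limit, without overly bright fluorescence or cell loss, cut at about -3.5 in these data, passing the limit was not always enough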;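 further: z-score of nuclear minus cytoplasmic ring GR-EGFP intensity difference per well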
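Buffer or medium: tet-free, stripped-serum medium; Also added: dexamethasone, 1.0 µM final; Technique: high-content fluorescence imaging after fixation; Times: 48 h induction, 1 h compound, 30 min dex at 37 °C; Read-out: per-cell GR-EGFP intensity, nucleus versus surrounding cytoplasmic ring, well-averaged.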
Autophagy HCS – modulators of autophagy; calls only at 10 µM (by protocol); MEF GFP-LC3 puncta imaging; test concentration mostly 10 µM; 190,000 tested, 0.98% active;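 active means percentage of spot-positive cells more than 3 SD above its plate mean, without a fluorescence outlier flag or 80% toxicity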;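 further: spot-positive cell cutoff set from DMSO-treated cells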
b-catenin transl – modulators of beta-catenin nuclear translocation; 190,000 tested, 0.3% active; HeLa beta-catenin nuclear translocation, immunofluorescence imaging; nuclear translocation activity, % at 5 µM;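 active means nuclear translocation activity above 50% at 5 µM, with a well cell count of 50 or more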;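 further: per-cell ratio of nuclear to cytoplasmic median beta-catenin stain intensity; plate controls were DMSO negative control for no effect and GSK-3 inhibitor IX positive control for full effect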
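System: Human HeLa cells, endogenous beta-catenin | Compound dosing: 5 µM primary, 0.02–20 µM confirmation | Timing: 24 h compound exposure at 37°C, 5% CO2 | Measured by: Fluorescence imaging of beta-catenin antibody stain plus DAPI | Read-out basis: % activation of per-cell nuclear versus cytoplasmic median beta-catenin signal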
CHOP inhibitor – CHOP inhibition in unfolded protein response; CHO-K1 CHOP-promoter luciferase, tunicamycin-induced, 15-18 h; 220,000 tested, 3.8% active; inhibition, % at 10 µM; AID 2732;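 active means compounds that reduced the stress-induced luciferase reporter signal by more than about 70% of percent inhibition, limit read from the data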;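 further: 0% = tunicamycin plus vehicle and 100% = wells without tunicamycin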
Lmaj promast – Leishmania major promastigote growth inhibition | 200,000 tested, 9% active | AID 1063 | inhibition, % at 10 µM | Leishmania major promastigotes, resazurin fluorescence viability; in the data active means inhibition above about 50%;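 further: promastigotes grown with compound for 44 hours at 28 °C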
MT stabilize HCS – microtubule stabilization, imaging screen; AID 2205; % tubulin-high responders, % at 10 µM; HeLa tubulin immunostaining HCS, 24 h; share of cells brighter than vehicle mean+2SD; 200,000 tested, 0.83% active;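 active means plate Z-score above 3 for both tubulin-high and condensed-nucleus cell shares, with cell loss under 80%, at 10 µM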;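 further: anti alpha tubulin signal scored within the nucleus-defined area of each cell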
An asterisk follows results filed as active; i = inactive; / = no result shown; + = active, no number.

SMILES	Dynein cargo inh	Autophagy HCS	b-catenin transl	CHOP inhibitor	Lmaj promast	MT stabilize HCS
CCN(C(=O)COC(=O)c1cccnc1Nc1cccc(C(F)(F)F)c1)C1CCS(=O)(=O)C1 (centres undefined)	-0.86	i	/	26	59*	3
COc1c(F)c(F)c(C(=O)Nc2ccc(N3CCN(Cc4ccccc4)CC3)cc2)c(F)c1F	-0.72	i	-2	88*	52*	3
COc1ccc(C=C2c3ccccc3C(=O)c3ccccc32)c(OC)c1	-0.61	/	82*	31	/	/
CC(=O)NCCC(=O)Nc1ccc(F)cc1C	1.5	i	-3	2	-6	3
COc1cc(/C=C(/Sc2nnc(-c3ccc(F)cc3)o2)C(=O)O)ccc1OC(F)F	0.22	i	-3	12	38	3
O=c1cc[nH]c2ccc(OC(F)(F)F)cc12	-0.9	/	0	3	/	/
CN1CC(=O)N(CC(=O)Nc2cccc(S(=O)(=O)N3CCOCC3)c2)C1=O	-0.54	i	1	2	-2	4
Cc1ccc(NC(=O)c2cc(S(=O)(=O)NCCc3ccccc3)ccc2F)cc1Cl	0.11	i	1	84*	-1	4
COc1ccccc1NC(=O)c1cc2n(n1)C(C(F)(F)F)CC(c1ccc3c(c1)OCO3)N2 (centres undefined)	0.99	i	1	88*	62*	3
OCCC1CN(Cc2ccc3c(c2)CCO3)CCN1Cc1ccc(F)cc1 (centres undefined)	-0.18	i	0	2	75*	3
COc1ccccc1-n1c(=O)c(C#N)c(-c2ccc([N+](=O)[O-])cc2)c2cc(C(=O)c3ccccc3O)cnc21	-0.32	/	0	-5	/	/
O=C(NCCN1CCc2ccccc2C1)C1CC(=O)N(C2CCCC2)C1 (centres undefined)	-0.51	i	-1	89*	-4	2
CCOC(=O)c1cc2sccc2n1Cc1ccccc1	-0.92	i	0	80*	1	4
CCC(C)NCC(=O)Nc1cc(S(=O)(=O)N(CC)c2ccccc2)ccc1Cl (centres undefined)	-0.61	i	0	37	64*	2
Cc1cc2nc(-c3ccc(NC(=O)C(C)C)cc3)oc2cc1C	-0.31	i	0	5	90*	0
O=S(=O)(c1cccc(NC(=S)NCc2ccco2)c1)N1CCOCC1	0.081	i	2	25	32	2
Cc1ccc(C)c(NC(=O)Cc2coc3cc4c(cc23)CCC4)c1	-0.46	i	-1	85*	0	2
COc1cc(/C=C/c2cc(OC(C)=O)c3ccccc3n2)c(OC(C)=O)c([N+](=O)[O-])c1	0.04	i	/	87*	8	2
COc1ccc(-c2cc(C(=O)Nc3cc(C)nn3-c3ccccc3)no2)cc1	0.29	i	0	11	-2	3
O=C1CSC(c2cccc([N+](=O)[O-])c2)N1CCN1CCCCC1 (centres undefined)	0.082	i	0	-11	85*	3
O=C(NC(=S)NCC1CCCO1)c1ccc([N+](=O)[O-])cc1 (centres undefined)	0.71	i	-4	-6	52*	2
Fc1ccc(-c2csc(=S)[nH]2)cc1	3.4	i	1	-2	93*	2
Cc1ccc2[nH]c(=O)c(CN(Cc3ccccc3)Cc3nnnn3C3CCCC3)cc2c1	0.47	i	-2	76*	53*	2
COc1ccc(-n2cc(C#N)c(=O)n(Cc3ccc(F)cc3)c2=O)cc1	-0.7	i	31	28	13	24*
CCOC(=O)c1sc2cc([N+](=O)[O-])cc(SCC(=O)OC)c2c1N	0.93	i	0	20	37	2
SMILES	Dynein cargo inh	Autophagy HCS	b-catenin transl	CHOP inhibitor	Lmaj promast	MT stabilize HCS
Oc1ccc(Cl)cc1-c1cc(C(F)(F)C(F)F)nc(-c2ccccc2)n1	2.8	i	-1	-31	-3	3
COc1ccc(Nc2nc(-c3cccc([N+](=O)[O-])c3)nc3ccccc23)c(OC)c1	0.053	i	-1	-38	47	5
CCc1ccc(Nc2nc(N)nc(CSc3nc4ccccc4s3)n2)cc1	-0.3	i	1	73*	3	2
Fc1cccc(NC(=S)NCCCN2CCOCC2)c1	-0.24	i	0	17	72*	3
Cc1cc(C(C)(C)C)ccc1OCCN1CCCC1	1.1	i	/	-38	96*	2
Cc1nc(NC(=O)c2ccc(Cl)cc2)sc1Cc1ccc2c(c1)OCO2	1.1	i	/	38	73*	13*
Cc1ccc(-c2nc3ncccc3o2)cc1NC(=O)c1cccs1	-0.63	i	-2	5	95*	1
O/N=C1\CCCc2oc3c(c21)CCCC3	-0.085	i	/	-10	-8	2
Nc1nc2sc3c(c2c(=O)s1)CCCC3	0.16	i	/	-18	17	1
O=[N+]([O-])c1ccc(Cl)cc1N1CCOCC1	1.6	i	-1	-2	4	3
CCOC(=O)c1c(NC(=O)CSc2nnc(-c3ccccc3C)n2C)sc(C(C)=O)c1C	-0.74	i	0	46	73*	7
CCCCNCc1cc(Br)c(OCc2cccs2)c(OC)c1	-0.96	i	0	18	101*	1
COc1cc(/C=C2\CCc3ccccc3C2=O)cc(OC)c1OC	-0.32	i	0	1	77*	3
CCCS(=O)(=O)N1CCC(C(=O)NCCN(C)Cc2ccccc2)CC1	0.42	i	1	-12	61*	4
CCc1nc(SCc2cc(Cl)ccc2OC)n[nH]1	-0.85	i	2	28	1	12
Cc1nc(N2CCOCC2)sc1C=O	0.29	i	-2	-24	-5	2
O=C1CN(C(=O)c2ccc(Br)o2)C(c2ccc(F)cc2)c2cc(Cl)ccc2N1 (centres undefined)	-0.1	i	-1	69	94*	3
COCC1=C(C(=O)OC)C(c2ccco2)n2ncnc2N1 (centres undefined)	-0.82	/	-4	24	/	/
COc1ccc(C=O)cc1Cn1ccnc1	-0.69	i	0	4	-8	3
COc1c(O)ccc(/C=C(\C#N)c2nc3ccccc3[nH]2)c1[N+](=O)[O-]	-0.49	i	0	32	-2	3
CC(C(=O)Nc1cccc(S(=O)(=O)N2CCOCC2)c1)N1CCN(C/C=C/c2ccccc2)CC1 (centres undefined)	-0.43	i	-3	-4	5	2
O=C(c1cc(-c2ccc(O)cc2)on1)N1CCc2ccccc2C1	-0.13	/	0	/	-7	5
CCSc1nnc2nc3[nH]c4c(C)cccc4c3nn12	-0.3	i	-2	-74	42	5
COc1cc(OC)cc(C(=O)N[C@H](C(=O)OCC(=O)Nc2ccc(F)c(F)c2)C(C)C)c1	2.3	i	/	43	2	4
N=C1C(c2nc(-c3ccc(Cl)cc3)cs2)=C(O)CN1NC(=O)c1ccc(O)cc1	0.28	/	2	-19	/	/
O=C(/C=C(\c1ccccc1)n1cncn1)c1ccccc1	2.1	i	-1	30	7	4

Screens (PubChem)
